Source: ChEMBL document CHEMBL3102784, “Salicylanilide diethyl phosphates: synthesis, antimicrobial activity and cytotoxicity” (Bioorg Med Chem, 2014)
Values after ≈ are worked out from the molar mass of the structure shown. Active and inactive are the calls of the source. No cut-off for these calls is given here.

Assays:
Candida tropicalis = assay: Antifungal activity against Candida tropicalis 156 at 500 micromol/L after 24 to 48 hrs by broth microdilution method; assay type: functional, organism-based
Summary of the method: (§1)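 Broth microdilution in RPMI 1640 with glutamine, fluconazole as reference. For yeasts, MIC is ≥80% growth reduction (IC80) versus control. For filamentous fungi, the value is expressed as IC50. Readings at 24 and 48 h.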

[1] = test system: Staphylococcus epidermidis; assay: Antibacterial activity against Staphylococcus epidermidis H 6966/08 after 48 hrs by broth microdilution method; assay type: functional; settings: H 6966/08, 48 h
Summary of the method: (§2)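 Broth microdilution in Mueller–Hinton broth, compounds dissolved in DMSO, tested over a dilution series from 500 downward. MIC taken as ≥95% growth reduction (IC95) versus drug-free control. Benzylpenicillin comparator. Readings at 24 and 48 h.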

Candida albicans [2] = assay: Antifungal activity against Candida albicans ATCC 44859 after 24 hrs by broth microdilution method; assay type: functional; settings: ATCC 44859, 24 h; summary of the method: as §1
Nakaseomyces glabratus = assay: Antifungal activity against Candida glabrata 20/I at 500 micromol/L after 24 to 48 hrs by broth microdilution method; assay type: functional, organism-based; summary of the method: as §1
Aspergillus fumigatus [3] = assay: Antifungal activity against Aspergillus fumigatus 231 after 24 hrs by broth microdilution method; assay type: functional; settings: Aspergillus fumigatus, 231, 24 h; summary of the method: as §1
Candida albicans [4] = assay: Antifungal activity against Candida albicans ATCC 44859 after 48 hrs by broth microdilution method; assay type: functional; settings: ATCC 44859, 48 h; summary of the method: as §1
Staphylococcus aureus [5] = assay: Antibacterial activity against Staphylococcus aureus CCM 4516/08 after 48 hrs by broth microdilution method; assay type: functional; settings: CCM 4516/08, 48 h; summary of the method: as §2
Trichosporon asahii [6] = assay: Antifungal activity against Trichosporon asahii 1188 after 24 hrs by broth microdilution method; assay type: functional; settings: Trichosporon asahii, 1188, 24 h; summary of the method: as §1
Staphylococcus aureus [7] = assay: Antibacterial activity against Staphylococcus aureus CCM 4516/08 after 24 hrs by broth microdilution method; assay type: functional; settings: CCM 4516/08, 24 h; summary of the method: as §2
Pseudomonas aeruginosa = assay: Antibacterial activity against Pseudomonas aeruginosa CCM 1961 at 500 micromol/L after 24 to 48 hrs by broth microdilution method; assay type: functional, organism-based; summary of the method: as §2
Mycobacterium kansasii [8] = assay: Antimycobacterial activity against Mycobacterium kansasii My 235/80 after 7 days; assay type: functional; settings: My 235/80, 168 h
Summary of the method: (§3)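 Micromethod MIC in Šula's semisynthetic medium at 37 °C. Compounds added in DMSO at 1000 down to 0.032 µmol/L. Isoniazid standard in sterile water at 0.5–250 µmol/L. Inocula: H37Rv 10^3, M. avium 10^5, M. kansasii 10^4. Read at 14 and 21 d, plus 7 d for M. kansasii.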

Staphylococcus aureus [9] = assay: Antibacterial activity against methicillin-resistant Staphylococcus aureus H 5996/08 after 48 hrs by broth microdilution method; assay type: functional; settings: H 5996/08, 48 h; summary of the method: as §2
Pichia kudriavzevii [10] = assay: Antifungal activity against Candida krusei E28 after 48 hrs by broth microdilution method; assay type: functional; settings: E28, 48 h; summary of the method: as §1
Klebsiella pneumoniae [11] = assay: Antibacterial activity against ESBL-positive Klebsiella pneumoniae J 14368/08 at 500 micromol/L after 24 to 48 hrs by broth microdilution method; assay type: functional, organism-based; summary of the method: as §2
[12] = test system: Staphylococcus epidermidis; assay: Antibacterial activity against Staphylococcus epidermidis H 6966/08 after 24 hrs by broth microdilution method; assay type: functional; settings: H 6966/08, 24 h; summary of the method: as §2
Trichosporon asahii [13] = assay: Antifungal activity against Trichosporon asahii 1188 after 48 hrs by broth microdilution method; assay type: functional; settings: Trichosporon asahii, 1188, 48 h; summary of the method: as §1
Lichtheimia corymbifera [14] = assay: Antifungal activity against Absidia corymbifera 272 after 48 hrs by broth microdilution method; assay type: functional; settings: Lichtheimia corymbifera, 272, 48 h; summary of the method: as §1
HepG2 = assay: Cytotoxicity against human HepG2 cells after 24 hrs by CellTiter assay; assay type: cell-based; settings: HepG2, 24 h
Summary of the method: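 HepG2 cells (passage 27–33) in MEM with 10% FBS, L-glutamine and NEAA, seeded at 1×10^4 per well. Treated next day with compounds at 0.1–100 µM (or 0.1–25 µmol/L), triplicates, <1% DMSO, for 24 h at 37 °C, 5% CO2. MTS reagent added for 2 h, absorbance read at 490 nm. IC50 taken against untreated (100%) and 10% DMSO (0%) controls.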

Staphylococcus aureus [15] = assay: Antibacterial activity against methicillin-resistant Staphylococcus aureus H 5996/08 after 24 hrs by broth microdilution method; assay type: functional; settings: H 5996/08, 24 h; summary of the method: as §2
Mycobacterium avium [16] = assay: Antimycobacterial activity against isoniazid, rifampicin, ethambutol and ofloxacin-resistant Mycobacterium avium My 330/88 after 21 days; assay type: functional; settings: My 330/88, 504 h; summary of the method: as §3
[17] = test system: Trichophyton mentagrophytes; assay: Antifungal activity against Trichophyton mentagrophytes 445 after 72 hrs by broth microdilution method; assay type: functional; settings: Trichophyton mentagrophytes, 445, 72 h
Summary of the method: (§4)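 Filamentous dermatophyte tested by broth microdilution in RPMI 1640 with glutamine, fluconazole as reference. Value expressed as IC50 relative to growth control. Read at 72 and 120 h.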

Mycobacterium kansasii [18] = assay: Antimycobacterial activity against Mycobacterium kansasii 6509/96 after 21 days; assay type: functional; settings: 6509/96, 504 h; summary of the method: as §3
Mycobacterium kansasii [19] = assay: Antimycobacterial activity against Mycobacterium kansasii My 235/80 after 14 days; assay type: functional; settings: My 235/80, 336 h; summary of the method: as §3
Enterococcus sp. = assay: Antibacterial activity against Enterococcus sp. J 14365/08 at 500 micromol/L after 24 to 48 hrs by broth microdilution method; assay type: functional, organism-based; summary of the method: as §2
Aspergillus fumigatus [20] = assay: Antifungal activity against Aspergillus fumigatus 231 after 48 hrs by broth microdilution method; assay type: functional; settings: Aspergillus fumigatus, 231, 48 h; summary of the method: as §1
Pichia kudriavzevii [21] = assay: Antifungal activity against Candida krusei E28 after 24 hrs by broth microdilution method; assay type: functional; settings: E28, 24 h; summary of the method: as §1
Lichtheimia corymbifera [22] = assay: Antifungal activity against Absidia corymbifera 272 after 24 hrs by broth microdilution method; assay type: functional; settings: Lichtheimia corymbifera, 272, 24 h; summary of the method: as §1
Escherichia coli = assay: Antibacterial activity against Escherichia coli CCM 4517 at 500 micromol/L after 24 to 48 hrs by broth microdilution method; assay type: functional, organism-based; summary of the method: as §2
[23] = test system: Mycobacterium tuberculosis; assay: Antimycobacterial activity against Mycobacterium tuberculosis H37Rv My 331/88 after 21 days; assay type: functional; settings: H37Rv My 331/88, 504 h; summary of the method: as §3
[24] = test system: Trichophyton mentagrophytes; assay: Antifungal activity against Trichophyton mentagrophytes 445 after 120 hrs by broth microdilution method; assay type: functional; settings: Trichophyton mentagrophytes, 445, 120 h; summary of the method: as §4
Mycobacterium avium [25] = assay: Antimycobacterial activity against isoniazid, rifampicin, ethambutol and ofloxacin-resistant Mycobacterium avium My 330/88 after 14 days; assay type: functional; settings: My 330/88, 336 h; summary of the method: as §3
Mycobacterium kansasii [26] = assay: Antimycobacterial activity against Mycobacterium kansasii 6509/96 after 7 days; assay type: functional; settings: 6509/96, 168 h; summary of the method: as §3
[27] = test system: Mycobacterium tuberculosis; assay: Antimycobacterial activity against Mycobacterium tuberculosis H37Rv My 331/88 after 14 days; assay type: functional; settings: H37Rv My 331/88, 336 h; summary of the method: as §3
Mycobacterium kansasii [28] = assay: Antimycobacterial activity against Mycobacterium kansasii 6509/96 after 14 days; assay type: functional; settings: 6509/96, 336 h; summary of the method: as §3
Mycobacterium kansasii [29] = assay: Antimycobacterial activity against Mycobacterium kansasii My 235/80 after 21 days; assay type: functional; settings: My 235/80, 504 h; summary of the method: as §3
Klebsiella pneumoniae [30] = assay: Antibacterial activity against Klebsiella pneumoniae D 11750/08 at 500 micromol/L after 24 to 48 hrs by broth microdilution method; assay type: functional, organism-based; summary of the method: as §2

## CCOP(=O)(OCC)Oc1ccc(Br)cc1C(=O)Nc1cccc(C(F)(F)F)c1
Candida tropicalis
  Activity: inactive
[1]
  MIC95: 7.81 µM (≈ 3.88 µg/mL)
Candida albicans [2]
  MIC80: > 500 µM
Nakaseomyces glabratus
  Activity: inactive
Aspergillus fumigatus [3]
  MIC50: > 500 µM
Candida albicans [4]
  MIC80: > 500 µM
Staphylococcus aureus [5]
  MIC95: 7.81 µM (≈ 3.88 µg/mL)
Trichosporon asahii [6]
  MIC80: > 500 µM
Staphylococcus aureus [7]
  MIC95: 7.81 µM (≈ 3.88 µg/mL)
Pseudomonas aeruginosa
  Activity: inactive
Mycobacterium kansasii [8]
  MIC: 4 µM (≈ 1.98 µg/mL)
Staphylococcus aureus [9]
  MIC95: 15.6 µM (≈ 7.75 µg/mL)
Pichia kudriavzevii [10]
  MIC80: > 500 µM
Klebsiella pneumoniae [11]
  Activity: inactive
[12]
  MIC95: 7.81 µM (≈ 3.88 µg/mL)
Trichosporon asahii [13]
  MIC80: > 500 µM
Lichtheimia corymbifera [14]
  MIC50: > 500 µM
HepG2
  IC50: 1.84 µM
Staphylococcus aureus [15]
  MIC95: 15.6 µM (≈ 7.75 µg/mL)
Mycobacterium avium [16]
  MIC: 16 µM (≈ 7.94 µg/mL)
[17]
  MIC50: 62.5 µM (≈ 31 µg/mL)
Mycobacterium kansasii [18]
  MIC: 8 µM (≈ 3.97 µg/mL)
Mycobacterium kansasii [19]
  MIC: 4 µM (≈ 1.98 µg/mL)
Enterococcus sp.
  Activity: inactive
Aspergillus fumigatus [20]
  MIC50: > 500 µM
Pichia kudriavzevii [21]
  MIC80: > 500 µM
Lichtheimia corymbifera [22]
  MIC50: > 500 µM
Escherichia coli
  Activity: inactive
[23]
  MIC: 2 µM (≈ 0.992 µg/mL)
[24]
  MIC50: 62.5 µM (≈ 31 µg/mL)
Mycobacterium avium [25]
  MIC: 16 µM (≈ 7.94 µg/mL)
Mycobacterium kansasii [26]
  MIC: 4 µM (≈ 1.98 µg/mL)
[27]
  MIC: 2 µM (≈ 0.992 µg/mL)
Mycobacterium kansasii [28]
  MIC: 8 µM (≈ 3.97 µg/mL)
Mycobacterium kansasii [29]
  MIC: 8 µM (≈ 3.97 µg/mL)
Klebsiella pneumoniae [30]
  Activity: inactive
